According to ChEMBL document CHEMBL3588757, “Structure-based design, synthesis and biological testing of piperazine-linked bis-epipodophyllotoxin etoposide analogs” (Bioorg Med Chem, 2015):
Activity calls are given as the source filed them. No cut-off for these calls is given here.

Assays:
SK-MEL-2 = assay: Cytotoxicity against human SK-MEL-2 cells assessed as cell growth at 10 uM; format: functional; settings: read-out: Activity
NCI-H460 = assay: Cytotoxicity against human NCI-H460 cells assessed as cell growth at 10 uM; format: functional; settings: read-out: Activity
K562 [1] = assay: Relative resistance, ratio of IC50 for etoposide-resistant human K/VP.5 cells to IC50 for human K562 cells; format: functional
HOP-92 = assay: Cytotoxicity against human HOP92 cells assessed as cell growth at 10 uM; format: functional; settings: read-out: Activity
[2] = Cytotoxicity against human NCI-ADR-RES cells assessed as cell growth at 10 uM; format: functional; settings: read-out: Activity
CAKI-1 = assay: Cytotoxicity against human Caki1 cells assessed as cell growth at 10 uM; format: functional; settings: read-out: Activity
ACHN = assay: Cytotoxicity against human ACHN cells assessed as cell growth at 10 uM; format: functional; settings: read-out: Activity
K562 [3] = assay: Cytotoxicity against human K562 cells assessed as cell growth at 10 uM; format: functional; settings: read-out: Activity
HL-60(TB) = assay: Cytotoxicity against human HL-60(TB) cells assessed as cell growth at 10 uM; format: functional; settings: read-out: Activity
K562 [4] = assay: Cytotoxicity against human K562 cells assessed as cell growth inhibition after 72 hrs by MTS assay; format: functional, cell-based; settings: K562, 72 h
SW-620 = assay: Cytotoxicity against human SW620 cells assessed as cell growth at 10 uM; format: functional; settings: read-out: Activity
SR = assay: Cytotoxicity against human SR cells assessed as cell growth at 10 uM; format: functional; settings: read-out: Activity
MCF7 = assay: Cytotoxicity against human MCF7 cells assessed as cell growth at 10 uM; format: functional; settings: read-out: Activity
RPMI-8226 = assay: Cytotoxicity against human RPMI8226 cells assessed as cell growth at 10 uM; format: functional; settings: read-out: Activity
M14 = assay: Cytotoxicity against human M14 cells assessed as cell growth at 10 uM; format: functional; settings: read-out: Activity
MDA-MB-435 = assay: Cytotoxicity against human MDA-MB-435 cells assessed as cell growth at 10 uM; format: functional; settings: read-out: Activity
SK-OV-3 = assay: Cytotoxicity against human SKOV3 cells assessed as cell growth at 10 uM; format: functional; settings: read-out: Activity
OVCAR-8 = assay: Cytotoxicity against human OVCAR8 cells assessed as cell growth at 10 uM; format: functional; settings: read-out: Activity
SK-MEL-5 = assay: Cytotoxicity against human SK-MEL-5 cells assessed as cell growth at 10 uM; format: functional; settings: read-out: Activity
SF-268 = assay: Cytotoxicity against human SF268 cells assessed as cell growth at 10 uM; format: functional; settings: read-out: Activity
[5] = Cytotoxicity against human Hs578T cells assessed as cell growth at 10 uM; format: functional; settings: Hs-578T, read-out: Activity
MDA-MB-468 = assay: Cytotoxicity against human MDA-MB-468 cells assessed as cell growth at 10 uM; format: functional; settings: read-out: Activity
T47D = assay: Cytotoxicity against human T47D cells assessed as cell growth at 10 uM; format: functional; settings: read-out: Activity
TK-10 = assay: Cytotoxicity against human TK10 cells assessed as cell growth at 10 uM; format: functional; settings: read-out: Activity
KM12 = assay: Cytotoxicity against human KM12 cells assessed as cell growth at 10 uM; format: functional; settings: read-out: Activity
HCT-116 = assay: Cytotoxicity against human HCT116 cells assessed as cell growth at 10 uM; format: functional; settings: read-out: Activity
HT-29 = assay: Cytotoxicity against human HT-29 cells assessed as cell growth at 10 uM; format: functional; settings: read-out: Activity
A549 = assay: Cytotoxicity against human A549/ATCC cells assessed as cell growth at 10 uM; format: functional; settings: read-out: Activity
PC-3 = assay: Cytotoxicity against human PC3 cells assessed as cell growth at 10 uM; format: functional; settings: read-out: Activity
BT-549 = assay: Cytotoxicity against human BT549 cells assessed as cell growth at 10 uM; format: functional; settings: read-out: Activity
SNB-75 = assay: Cytotoxicity against human SNB75 cells assessed as cell growth at 10 uM; format: functional; settings: read-out: Activity
OVCAR-5 = assay: Cytotoxicity against human OVCAR5 cells assessed as cell growth at 10 uM; format: functional; settings: read-out: Activity
U-251 = assay: Cytotoxicity against human U251 cells assessed as cell growth at 10 uM; format: functional; settings: read-out: Activity
OVCAR-3 = assay: Cytotoxicity against human OVCAR3 cells assessed as cell growth at 10 uM; format: functional; settings: read-out: Activity
SNB-19 = assay: Cytotoxicity against human SNB19 cells assessed as cell growth at 10 uM; format: functional; settings: read-out: Activity
NCI-H322M = assay: Cytotoxicity against human NCI-H322M cells assessed as cell growth at 10 uM; format: functional; settings: read-out: Activity
RXF 393 = assay: Cytotoxicity against human RXF393 cells assessed as cell growth at 10 uM; format: functional; settings: read-out: Activity
COLO 205 = assay: Cytotoxicity against human COLO205 cells assessed as cell growth at 10 uM; format: functional; settings: read-out: Activity
HOP-62 = assay: Cytotoxicity against human HOP62 cells assessed as cell growth at 10 uM; format: functional; settings: read-out: Activity
[6] = Cytotoxicity against etoposide-resistant human K/VP.5 cells assessed as cell growth inhibition after 72 hrs by MTS assay; format: functional, cell-based; settings: K/VP.5, 72 h
How it was run: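 K/VP.5 cells are a K562-derived subline, 26-fold etoposide-resistant, with decreased topoisomerase IIα mRNA and protein. Cells were grown in suspension in αMEM with 10% fetal calf serum. Drugs were given from DMSO stocks, with final DMSO typically 0.4% or less. Read-out was MTS absorbance after 72 h. Typically nine concentrations were run in duplicate on two days. IC50 came from a four-parameter logistic fit.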

UO-31 = assay: Cytotoxicity against human UO31 cells assessed as cell growth at 10 uM; format: functional; settings: read-out: Activity
786-0 = assay: Cytotoxicity against human 786-0 cells assessed as cell growth at 10 uM; format: functional; settings: read-out: Activity
NCI-H23 = assay: Cytotoxicity against human NCI-H23 cells assessed as cell growth at 10 uM; format: functional; settings: read-out: Activity
UACC-257 = assay: Cytotoxicity against human UACC257 cells assessed as cell growth at 10 uM; format: functional; settings: read-out: Activity
NCI-H226 = assay: Cytotoxicity against human NCI-H226 cells assessed as cell growth at 10 uM; format: functional; settings: read-out: Activity
SF-295 = assay: Cytotoxicity against human SF295 cells assessed as cell growth at 10 uM; format: functional; settings: read-out: Activity
MOLT-4 = assay: Cytotoxicity against human MOLT4 cells assessed as cell growth at 10 uM; format: functional; settings: read-out: Activity
SF-539 = assay: Cytotoxicity against human SF539 cells assessed as cell growth at 10 uM; format: functional; settings: read-out: Activity
IGROV-1 = assay: Cytotoxicity against human IGROV1 cells assessed as cell growth at 10 uM; format: functional; settings: read-out: Activity
UACC-62 = assay: Cytotoxicity against human UACC62 cells assessed as cell growth at 10 uM; format: functional; settings: read-out: Activity
[7] = molecular target: DNA topoisomerase 2-alpha (Homo sapiens) (UniProt P11388); assay: Inhibition of full-length human recombinant topoisomerase 2-alpha-mediated decatenation activity of kDNA by ethidium bromide based gel-assay
A498 = assay: Cytotoxicity against human A498 cells assessed as cell growth at 10 uM; format: functional; settings: read-out: Activity
OVCAR-4 = assay: Cytotoxicity against human OVCAR4 cells assessed as cell growth at 10 uM; format: functional; settings: read-out: Activity
CCRF-CEM = assay: Cytotoxicity against human CCRF-CEM cells assessed as cell growth at 10 uM; format: functional; settings: read-out: Activity
[8] = molecular target: DNA topoisomerase 2-alpha (Homo sapiens) (UniProt P11388); assay: Inhibition of full-length human recombinant topoisomerase 2-alpha mediated relaxation and cleavage of supercoiled pBR322 plasmid DNA to linear DNA by ethidium bromide staining based gel electrophoresis assay
How it was run: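 Recombinant full-length human topoisomerase IIα with supercoiled pBR322 DNA at 37 °C. Components mixed on ice before drug addition. Complexes trapped with SDS; products run on ethidium bromide gels. Linear DNA identified against a HindIII-linearized marker; repeated on three days.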

SN12C = assay: Cytotoxicity against human SN12C cells assessed as cell growth at 10 uM; format: functional; settings: read-out: Activity
DU-145 = assay: Cytotoxicity against human DU145 cells assessed as cell growth at 10 uM; format: functional; settings: read-out: Activity
Malme-3M = assay: Cytotoxicity against human MALME-3M cells assessed as cell growth at 10 uM; format: functional; settings: read-out: Activity
HCC 2998 = assay: Cytotoxicity against human HCC2998 cells assessed as cell growth at 10 uM; format: functional; settings: read-out: Activity
SK-MEL-28 = assay: Cytotoxicity against human SK-MEL-28 cells assessed as cell growth at 10 uM; format: functional; settings: read-out: Activity
HCT-15 = assay: Cytotoxicity against human HCT15 cells assessed as cell growth at 10 uM; format: functional; settings: read-out: Activity
MDA-MB-231 = assay: Cytotoxicity against human MDA-MB-231/ATCC cells assessed as cell growth at 10 uM; format: functional; settings: read-out: Activity

Chain of DNA topoisomerase 2-alpha (Homo sapiens) (P11388 whole entry): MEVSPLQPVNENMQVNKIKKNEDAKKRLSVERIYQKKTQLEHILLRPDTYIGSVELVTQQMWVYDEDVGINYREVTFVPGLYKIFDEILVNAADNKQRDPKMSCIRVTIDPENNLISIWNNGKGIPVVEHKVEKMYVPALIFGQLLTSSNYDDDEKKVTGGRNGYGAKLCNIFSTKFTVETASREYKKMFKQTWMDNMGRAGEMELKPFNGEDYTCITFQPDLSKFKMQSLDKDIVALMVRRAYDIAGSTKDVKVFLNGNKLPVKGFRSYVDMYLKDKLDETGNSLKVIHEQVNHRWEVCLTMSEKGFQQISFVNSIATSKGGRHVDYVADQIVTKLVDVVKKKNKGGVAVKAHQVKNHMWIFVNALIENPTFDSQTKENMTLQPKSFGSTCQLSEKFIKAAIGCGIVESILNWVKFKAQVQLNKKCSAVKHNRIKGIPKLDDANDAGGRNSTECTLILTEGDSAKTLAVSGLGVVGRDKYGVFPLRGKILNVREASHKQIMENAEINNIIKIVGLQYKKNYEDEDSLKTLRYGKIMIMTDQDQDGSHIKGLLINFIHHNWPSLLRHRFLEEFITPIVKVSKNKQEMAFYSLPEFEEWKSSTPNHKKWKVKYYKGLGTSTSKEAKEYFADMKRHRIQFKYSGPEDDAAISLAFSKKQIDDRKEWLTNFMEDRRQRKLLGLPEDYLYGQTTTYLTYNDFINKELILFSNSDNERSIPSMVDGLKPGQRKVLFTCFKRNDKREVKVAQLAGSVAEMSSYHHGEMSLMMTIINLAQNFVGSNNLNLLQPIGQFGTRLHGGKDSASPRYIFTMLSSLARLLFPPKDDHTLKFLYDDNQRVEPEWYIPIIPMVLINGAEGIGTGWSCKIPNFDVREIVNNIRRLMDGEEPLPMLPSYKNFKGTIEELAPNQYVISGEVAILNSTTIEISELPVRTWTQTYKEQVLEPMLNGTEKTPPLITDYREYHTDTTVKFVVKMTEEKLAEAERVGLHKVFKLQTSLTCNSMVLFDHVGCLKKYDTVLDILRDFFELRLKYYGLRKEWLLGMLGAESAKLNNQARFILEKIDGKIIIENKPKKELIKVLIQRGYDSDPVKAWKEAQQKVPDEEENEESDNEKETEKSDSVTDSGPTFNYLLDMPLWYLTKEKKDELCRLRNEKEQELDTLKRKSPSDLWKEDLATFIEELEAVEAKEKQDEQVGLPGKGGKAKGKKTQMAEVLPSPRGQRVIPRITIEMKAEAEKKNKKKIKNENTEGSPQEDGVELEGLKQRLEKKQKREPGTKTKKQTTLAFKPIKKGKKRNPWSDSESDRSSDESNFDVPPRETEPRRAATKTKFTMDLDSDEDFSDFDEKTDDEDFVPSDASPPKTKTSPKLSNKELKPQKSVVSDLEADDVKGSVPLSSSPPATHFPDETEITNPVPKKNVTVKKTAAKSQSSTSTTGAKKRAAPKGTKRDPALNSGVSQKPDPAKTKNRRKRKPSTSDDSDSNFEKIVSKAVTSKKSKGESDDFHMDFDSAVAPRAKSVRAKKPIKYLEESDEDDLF

Structure (SMILES): COc1cc([C@@H]2c3cc4c(cc3[C@@H](NC(=O)CN3CCN(CCCN5CCN(CC(=O)N[C@@H]6c7cc8c(cc7[C@@H](c7cc(OC)c(O)c(OC)c7)[C@H]7C(=O)OC[C@@H]76)OCO8)CC5)CC3)[C@H]3COC(=O)[C@H]23)OCO4)cc(OC)c1O
- growth at 10 µM (SK-MEL-2): 101%
- growth at 10 µM (NCI-H460): 24.3%
- Ratio IC50 (K562 [1]): 14.2
- growth at 10 µM (HOP-92): 65.7%
- growth at 10 µM [2]: 103%
- growth at 10 µM (CAKI-1): 97%
- growth at 10 µM (ACHN): 92.5%
- growth at 10 µM (K562 [3]): 61.9%
- growth at 10 µM (HL-60(TB)): 26.7%
- IC50 (K562 [4]): 525 nM
- growth at 10 µM (SW-620): 54.9%
- growth at 10 µM (SR): 15.2%
- growth at 10 µM (MCF7): 26%
- growth at 10 µM (RPMI-8226): 63.4%
- growth at 10 µM (M14): 95.4%
- growth at 10 µM (MDA-MB-435): 88.6%
- growth at 10 µM (SK-OV-3): 96.7%
- growth at 10 µM (OVCAR-8): 95.5%
- growth at 10 µM (SK-MEL-5): 77.6%
- growth at 10 µM (SF-268): 69.6%
- growth at 10 µM [5]: 95.2%
- growth at 10 µM (MDA-MB-468): 93.8%
- growth at 10 µM (T47D): 56.9%
- growth at 10 µM (TK-10): 88.7%
- growth at 10 µM (KM12): 87.9%
- growth at 10 µM (HCT-116): 64.6%
- growth at 10 µM (HT-29): 89.5%
- growth at 10 µM (A549): 47%
- growth at 10 µM (PC-3): 79.8%
- growth at 10 µM (BT-549): 69.6%
- growth at 10 µM (SNB-75): 66.8%
- growth at 10 µM (OVCAR-5): 102%
- growth at 10 µM (U-251): 45.1%
- growth at 10 µM (OVCAR-3): 98.2%
- growth at 10 µM (SNB-19): 59.3%
- growth at 10 µM (NCI-H322M): 104%
- growth at 10 µM (RXF 393): 90.2%
- growth at 10 µM (COLO 205): 53.9%
- growth at 10 µM (HOP-62): 75.9%
- IC50 [6]: 7.5 µM
- growth at 10 µM (UO-31): 93.1%
- growth at 10 µM (786-0): 95.9%
- growth at 10 µM (NCI-H23): 84.2%
- growth at 10 µM (UACC-257): 79.7%
- growth at 10 µM (NCI-H226): 86%
- growth at 10 µM (SF-295): 94.5%
- growth at 10 µM (MOLT-4): 10.9%
- growth at 10 µM (SF-539): 77.8%
- growth at 10 µM (IGROV-1): 71.8%
- growth at 10 µM (UACC-62): 56.4%
- inhibition [7]: Active
- growth at 10 µM (A498): 65%
- growth at 10 µM (OVCAR-4): 95.6%
- growth at 10 µM (CCRF-CEM): 12.8%
- Effect on topoisomerase 2-alpha DNA cleavage (qualitative) [8]: Dose-dependent effect
- growth at 10 µM (SN12C): 57.8%
- growth at 10 µM (DU-145): 83.5%
- growth at 10 µM (Malme-3M): 68.1%
- growth at 10 µM (HCC 2998): 97.8%
- growth at 10 µM (SK-MEL-28): 85.9%
- growth at 10 µM (HCT-15): 98.6%
- growth at 10 µM (MDA-MB-231): 93.9%
